From ChEMBL document CHEMBL5108039, “Piperazine tethered bergenin heterocyclic hybrids: design, synthesis, anticancer activity, and molecular docking studies” (RSC Med Chem, 2022)

Columns and labels:
HCT-15 = experiment: Cytotoxicity against human HCT-15 cells assessed as cell growth inhibition; assay type: functional, cell-based
In short: (§1)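 Compounds were dissolved in sterile DMSO as 10 mg ml−1 stocks and tested for in vitro growth inhibition of human cancer cell lines. Doxorubicin was the standard drug and DMSO (0.01%) the vehicle control. IC50 values are reported as means.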

SCC-9 = experiment: Cytotoxicity against human SCC-9 cells assessed as cell growth inhibition; assay type: functional, cell-based; in short: as §1
CAL-27 = experiment: Cytotoxicity against human CAL-27 cells assessed as cell growth inhibition; assay type: functional, cell-based; in short: as §1
MCF7 = experiment: Cytotoxicity against human MCF7 cells assessed as cell growth inhibition; assay type: functional, cell-based; in short: as §1
[1] = Cytotoxicity against human BEAS-2B cells assessed as cell growth inhibition; assay type: toxicity, cell-based
In short: (§2)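 Compounds were dissolved in sterile DMSO as 10 mg ml−1 stocks and tested in vitro for cytotoxicity in a cell-line panel, with DMSO (0.01%) as vehicle control and doxorubicin as standard. Mean IC50 values were reported, and the normal lung epithelial cells were tested up to 100 μM.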

A549 = experiment: Cytotoxicity against human A549 cells assessed as cell growth inhibition; assay type: functional, cell-based; in short: as §2

| SMILES | IC50 (HCT-15) [µM] | IC50 (SCC-9) [µM] | IC50 (CAL-27) [µM] | IC50 (MCF7) [µM] | IC50 [1] [µM] | IC50 (A549) [µM] |
| --- | --- | --- | --- | --- | --- | --- |
| COc1c(O)c(CN2CCN(S(=O)(=O)c3ccc(C(F)(F)F)cc3)CC2)c2c(c1O)C1O[C@H](CO)[C@@H](O)[C@H](O)C1OC2=O (some centres not stated) | > 100 | > 100 | 68.6 | > 100 | > 100 | > 100 |
| COc1c(O)c(CN2CCN(S(=O)(=O)c3cccc4ccccc34)CC2)c2c(c1O)C1O[C@H](CO)[C@@H](O)[C@H](O)C1OC2=O (some centres not stated) | > 100 | > 100 | 74 | > 100 | > 100 | > 100 |
| COc1c(O)c(CN2CCN(CC(=O)Nc3nc4c(C)cccc4s3)CC2)c2c(c1O)C1O[C@H](CO)[C@@H](O)[C@H](O)C1OC2=O (some centres not stated) | > 100 | > 100 | 81.2 | > 100 | > 100 | > 100 |
| COc1c(O)c(CN2CCN(S(=O)(=O)c3ccc(F)cc3Cl)CC2)c2c(c1O)C1O[C@H](CO)[C@@H](O)[C@H](O)C1OC2=O (some centres not stated) | > 100 | > 100 | > 100 | > 100 | > 100 | > 100 |
| COc1c(O)c(CN2CCN(S(=O)(=O)c3ccc(C)cc3)CC2)c2c(c1O)C1O[C@H](CO)[C@@H](O)[C@H](O)C1OC2=O (some centres not stated) | > 100 | > 100 | 56.8 | > 100 | 51.6 | > 100 |
| COc1c(O)c(CN2CCN(CC(=O)Nc3nc4ccccc4s3)CC2)c2c(c1O)C1O[C@H](CO)[C@@H](O)[C@H](O)C1OC2=O (some centres not stated) | > 100 | 64.8 | 91.2 | > 100 | 97.3 | > 100 |
| COc1ccc2nc(NC(=O)CN3CCN(Cc4c(O)c(OC)c(O)c5c4C(=O)OC4C5O[C@H](CO)[C@@H](O)[C@@H]4O)CC3)sc2c1 (some centres not stated) | > 100 | > 100 | > 100 | > 100 | > 100 | > 100 |
